In ChEMBL document CHEMBL1129660, “Studies on 6-aminoquinolones: synthesis and antibacterial evaluation of 6-amino-8-methylquinolones” (J Med Chem, 1996):
≈ marks a conversion by molar mass, not a printed value.

Test system: Pseudomonas aeruginosa
Test: Antibacterial activity tested against P. ae (Pseudomonas aeruginosa) ATCC 9027
Assay type: functional
In short: (§1)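 MICs (µg/mL) determined by conventional agar dilution against a panel of eight Gram-negative and five Gram-positive reference strains.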
Work on `CC1CN(c2cc3c(cc2N)c(=O)c(C(=O)O)cn3C2CC2)CC(C)(C)N1` (stereo unspecified) yielded an MIC of 2 µg/mL (≈ 5.4 µM). For `Cc1c(N2CCCC(CO)C2)c(N)cc2c(=O)c(C(=O)O)cn(C3CC3)c12` (stereo unspecified), the MIC was 2 µg/mL (≈ 5.38 µM). For `Cc1c(N2CCC(C)CC2)c(N(C)C)cc2c(=O)c(C(=O)O)cn(C3CC3)c12`, the MIC was 64 µg/mL (≈ 167 µM). `Cc1c(N2CCN(C)CC2)c(N)cc2c(=O)c(C(=O)O)cn(C3CC3)c12` showed an MIC of 2 µg/mL (≈ 5.61 µM).

Test system: Escherichia coli
Test: Antibacterial activity tested against Escherichia coli ATCC 8739
Assay type: functional
In short: as §1
Work on `CC1CN(c2cc3c(cc2N)c(=O)c(C(=O)O)cn3C2CC2)CC(C)(C)N1` (stereo unspecified) yielded an MIC of 0.03 µg/mL (≈ 0.081 µM). For `Cc1c(N2CCCC(CO)C2)c(N)cc2c(=O)c(C(=O)O)cn(C3CC3)c12` (stereo unspecified), the MIC was 0.016 µg/mL (≈ 0.0431 µM). `Cc1c(N2CCC(C)CC2)c(N(C)C)cc2c(=O)c(C(=O)O)cn(C3CC3)c12` gave an MIC of 64 µg/mL (≈ 167 µM). Work on `Cc1c(N2CCN(C)CC2)c(N)cc2c(=O)c(C(=O)O)cn(C3CC3)c12` yielded an MIC of 0.03 µg/mL (≈ 0.0842 µM).

Test system: Staphylococcus aureus
Test: Antibacterial activity against Staphylococcus aureus MPR 5
Assay type: functional
In short: as §1
Work on `CC1CN(c2cc3c(cc2N)c(=O)c(C(=O)O)cn3C2CC2)CC(C)(C)N1` (stereo unspecified) yielded an MIC of 8 µg/mL (≈ 21.6 µM). With `Cc1c(N2CCCC(CO)C2)c(N)cc2c(=O)c(C(=O)O)cn(C3CC3)c12` (stereo unspecified) the MIC was 0.125 µg/mL (≈ 0.337 µM). `Cc1c(N2CCC(C)CC2)c(N(C)C)cc2c(=O)c(C(=O)O)cn(C3CC3)c12` gave an MIC of 16 µg/mL (≈ 41.7 µM). With `Cc1c(N2CCN(C)CC2)c(N)cc2c(=O)c(C(=O)O)cn(C3CC3)c12` the MIC was 0.5 µg/mL (≈ 1.4 µM).

Test system: Enterobacter cloacae
Test: Antibacterial activity tested against Enterobacter cloacae OMNFI 174
Assay type: functional
Work on `CC1CN(c2cc3c(cc2N)c(=O)c(C(=O)O)cn3C2CC2)CC(C)(C)N1` (stereo unspecified) yielded an MIC of 0.5 µg/mL (≈ 1.35 µM). `Cc1c(N2CCCC(CO)C2)c(N)cc2c(=O)c(C(=O)O)cn(C3CC3)c12` (stereo unspecified) showed an MIC of 2 µg/mL (≈ 5.38 µM). `Cc1c(N2CCC(C)CC2)c(N(C)C)cc2c(=O)c(C(=O)O)cn(C3CC3)c12` showed an MIC of 64 µg/mL (≈ 167 µM). For `Cc1c(N2CCN(C)CC2)c(N)cc2c(=O)c(C(=O)O)cn(C3CC3)c12`, the MIC was 0.125 µg/mL (≈ 0.351 µM).

Test system: Proteus vulgaris
Test: Antibacterial activity tested against Proteus vulgaris CNUR 5
Assay type: functional
In short: as §1
With `CC1CN(c2cc3c(cc2N)c(=O)c(C(=O)O)cn3C2CC2)CC(C)(C)N1` (stereo unspecified) the MIC was 64 µg/mL (≈ 173 µM). Work on `Cc1c(N2CCCC(CO)C2)c(N)cc2c(=O)c(C(=O)O)cn(C3CC3)c12` (stereo unspecified) yielded an MIC of 64 µg/mL (≈ 172 µM). Work on `Cc1c(N2CCC(C)CC2)c(N(C)C)cc2c(=O)c(C(=O)O)cn(C3CC3)c12` yielded an MIC of 64 µg/mL (≈ 167 µM). `Cc1c(N2CCN(C)CC2)c(N)cc2c(=O)c(C(=O)O)cn(C3CC3)c12` showed an MIC of 4 µg/mL (≈ 11.2 µM).

Test system: Staphylococcus aureus
Test: Antibacterial activity against Staphylococcus aureus ATCC 6538
Assay type: functional
In short: as §1
Work on `CC1CN(c2cc3c(cc2N)c(=O)c(C(=O)O)cn3C2CC2)CC(C)(C)N1` (stereo unspecified) yielded an MIC of 8 µg/mL (≈ 21.6 µM). In the case of `Cc1c(N2CCCC(CO)C2)c(N)cc2c(=O)c(C(=O)O)cn(C3CC3)c12` (stereo unspecified), the MIC was 0.125 µg/mL (≈ 0.337 µM). With `Cc1c(N2CCC(C)CC2)c(N(C)C)cc2c(=O)c(C(=O)O)cn(C3CC3)c12` the MIC was 64 µg/mL (≈ 167 µM). With `Cc1c(N2CCN(C)CC2)c(N)cc2c(=O)c(C(=O)O)cn(C3CC3)c12` the MIC was 0.5 µg/mL (≈ 1.4 µM).

Test system: Bacteria
Test: Geometric mean of antibacterial activity (Gram +ve bacteria) of the compound
Assay type: functional
In short: (§2)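 Geometric means calculated from agar-dilution MICs (µg/mL), taken separately across the five Gram-positive and the eight Gram-negative panel strains.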
Work on `CC1CN(c2cc3c(cc2N)c(=O)c(C(=O)O)cn3C2CC2)CC(C)(C)N1` (stereo unspecified) yielded a Geometric mean of 6.964. `Cc1c(N2CCCC(CO)C2)c(N)cc2c(=O)c(C(=O)O)cn(C3CC3)c12` (stereo unspecified) gave a Geometric mean of 0.287. `Cc1c(N2CCC(C)CC2)c(N(C)C)cc2c(=O)c(C(=O)O)cn(C3CC3)c12` gave a Geometric mean of 24.251. In the case of `Cc1c(N2CCN(C)CC2)c(N)cc2c(=O)c(C(=O)O)cn(C3CC3)c12`, the Geometric mean was 1.

Test system: Providencia stuartii
Test: Antibacterial activity tested against Providencia stuartii CNUR 5
Assay type: functional
In short: as §1
`CC1CN(c2cc3c(cc2N)c(=O)c(C(=O)O)cn3C2CC2)CC(C)(C)N1` (stereo unspecified) gave an MIC of 4 µg/mL (≈ 10.8 µM). With `Cc1c(N2CCCC(CO)C2)c(N)cc2c(=O)c(C(=O)O)cn(C3CC3)c12` (stereo unspecified) the MIC was 4 µg/mL (≈ 10.8 µM). `Cc1c(N2CCC(C)CC2)c(N(C)C)cc2c(=O)c(C(=O)O)cn(C3CC3)c12` gave an MIC of 64 µg/mL (≈ 167 µM). `Cc1c(N2CCN(C)CC2)c(N)cc2c(=O)c(C(=O)O)cn(C3CC3)c12` gave an MIC of 2 µg/mL (≈ 5.61 µM).

Test system: Escherichia coli
Test: Inhibitory activity against gyrase supercoiling activity from Escherichia coli
Assay type: functional
In short: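 Inhibition of DNA gyrase supercoiling activity, by a previously described protocol with slight modifications. IC50 derived by densitometric quantification of the supercoiled DNA peak in an agarose gel.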
`Cc1c(N2CCN(C)CC2)c(N)cc2c(=O)c(C(=O)O)cn(C3CC3)c12` showed an IC50 of 3.78 µg/mL (≈ 10.6 µM).

Test system: Klebsiella pneumoniae
Test: Antibacterial activity tested against Klebsiella pneumoniae (Klebsiella pneumoniae) ATCC 10031
Assay type: functional
In short: as §1
With `CC1CN(c2cc3c(cc2N)c(=O)c(C(=O)O)cn3C2CC2)CC(C)(C)N1` (stereo unspecified) the MIC was 0.03 µg/mL (≈ 0.081 µM). In the case of `Cc1c(N2CCCC(CO)C2)c(N)cc2c(=O)c(C(=O)O)cn(C3CC3)c12` (stereo unspecified), the MIC was 0.016 µg/mL (≈ 0.0431 µM). Work on `Cc1c(N2CCC(C)CC2)c(N(C)C)cc2c(=O)c(C(=O)O)cn(C3CC3)c12` yielded an MIC of 64 µg/mL (≈ 167 µM). For `Cc1c(N2CCN(C)CC2)c(N)cc2c(=O)c(C(=O)O)cn(C3CC3)c12`, the MIC was 0.03 µg/mL (≈ 0.0842 µM).

Test system: Staphylococcus epidermidis
Test: Antibacterial activity tested against Staphylococcus epidermidis CPHL A2
Assay type: functional
In short: as §1
In the case of `CC1CN(c2cc3c(cc2N)c(=O)c(C(=O)O)cn3C2CC2)CC(C)(C)N1` (stereo unspecified), the MIC was 2 µg/mL (≈ 5.4 µM). For `Cc1c(N2CCCC(CO)C2)c(N)cc2c(=O)c(C(=O)O)cn(C3CC3)c12` (stereo unspecified), the MIC was 0.25 µg/mL (≈ 0.673 µM). With `Cc1c(N2CCC(C)CC2)c(N(C)C)cc2c(=O)c(C(=O)O)cn(C3CC3)c12` the MIC was 32 µg/mL (≈ 83.4 µM). `Cc1c(N2CCN(C)CC2)c(N)cc2c(=O)c(C(=O)O)cn(C3CC3)c12` gave an MIC of 1 µg/mL (≈ 2.81 µM).

Test system: not listed separately
Test: Geometric mean of antibacterial activity (Gram -ve bacteria) of the compound
Assay type: functional
In short: as §2
`CC1CN(c2cc3c(cc2N)c(=O)c(C(=O)O)cn3C2CC2)CC(C)(C)N1` (stereo unspecified) showed a Geometric mean of 0.451. For `Cc1c(N2CCCC(CO)C2)c(N)cc2c(=O)c(C(=O)O)cn(C3CC3)c12` (stereo unspecified), the Geometric mean was 0.504. In the case of `Cc1c(N2CCC(C)CC2)c(N(C)C)cc2c(=O)c(C(=O)O)cn(C3CC3)c12`, the Geometric mean was 64. `Cc1c(N2CCN(C)CC2)c(N)cc2c(=O)c(C(=O)O)cn(C3CC3)c12` gave a Geometric mean of 0.205.

Test system: Escherichia coli
Test: Antibacterial activity tested against Escherichia coli ISF 432
Assay type: functional
In short: as §1
For `CC1CN(c2cc3c(cc2N)c(=O)c(C(=O)O)cn3C2CC2)CC(C)(C)N1` (stereo unspecified), the MIC was 0.03 µg/mL (≈ 0.081 µM). `Cc1c(N2CCCC(CO)C2)c(N)cc2c(=O)c(C(=O)O)cn(C3CC3)c12` (stereo unspecified) gave an MIC of 0.016 µg/mL (≈ 0.0431 µM). With `Cc1c(N2CCC(C)CC2)c(N(C)C)cc2c(=O)c(C(=O)O)cn(C3CC3)c12` the MIC was 64 µg/mL (≈ 167 µM). `Cc1c(N2CCN(C)CC2)c(N)cc2c(=O)c(C(=O)O)cn(C3CC3)c12` showed an MIC of 0.03 µg/mL (≈ 0.0842 µM).

Test system: Shigella
Test: Antibacterial activity tested against Shigella enteritidis
Assay type: functional
In short: as §1
Compound `CC1CN(c2cc3c(cc2N)c(=O)c(C(=O)O)cn3C2CC2)CC(C)(C)N1` (stereo unspecified) has an MIC of 0.25 µg/mL (≈ 0.675 µM). Work on `Cc1c(N2CCCC(CO)C2)c(N)cc2c(=O)c(C(=O)O)cn(C3CC3)c12` (stereo unspecified) yielded an MIC of 1 µg/mL (≈ 2.69 µM). With `Cc1c(N2CCC(C)CC2)c(N(C)C)cc2c(=O)c(C(=O)O)cn(C3CC3)c12` the MIC was 64 µg/mL (≈ 167 µM). `Cc1c(N2CCN(C)CC2)c(N)cc2c(=O)c(C(=O)O)cn(C3CC3)c12` gave an MIC of 0.06 µg/mL (≈ 0.168 µM).

Test system: Staphylococcus epidermidis
Test: Antibacterial activity tested against Staphylococcus epidermidis HCF Berset C
Assay type: functional
In short: as §1
In the case of `CC1CN(c2cc3c(cc2N)c(=O)c(C(=O)O)cn3C2CC2)CC(C)(C)N1` (stereo unspecified), the MIC was 4 µg/mL (≈ 10.8 µM). Work on `Cc1c(N2CCCC(CO)C2)c(N)cc2c(=O)c(C(=O)O)cn(C3CC3)c12` (stereo unspecified) yielded an MIC of 0.25 µg/mL (≈ 0.673 µM). In the case of `Cc1c(N2CCC(C)CC2)c(N(C)C)cc2c(=O)c(C(=O)O)cn(C3CC3)c12`, the MIC was 8 µg/mL (≈ 20.9 µM). Work on `Cc1c(N2CCN(C)CC2)c(N)cc2c(=O)c(C(=O)O)cn(C3CC3)c12` yielded an MIC of 1 µg/mL (≈ 2.81 µM).

Test system: Enterococcus faecalis
Test: Antibacterial activity tested against Streptococcus faecalis LEP Br
Assay type: functional
In short: as §1
With `CC1CN(c2cc3c(cc2N)c(=O)c(C(=O)O)cn3C2CC2)CC(C)(C)N1` (stereo unspecified) the MIC was 32 µg/mL (≈ 86.4 µM). `Cc1c(N2CCCC(CO)C2)c(N)cc2c(=O)c(C(=O)O)cn(C3CC3)c12` (stereo unspecified) gave an MIC of 2 µg/mL (≈ 5.38 µM). Work on `Cc1c(N2CCC(C)CC2)c(N(C)C)cc2c(=O)c(C(=O)O)cn(C3CC3)c12` yielded an MIC of 32 µg/mL (≈ 83.4 µM). Compound `Cc1c(N2CCN(C)CC2)c(N)cc2c(=O)c(C(=O)O)cn(C3CC3)c12` has an MIC of 4 µg/mL (≈ 11.2 µM).
